Test results: ChEMBL document CHEMBL3286317, “Synthesis and biological evaluation of a unique heparin mimetic hexasaccharide for structure-activity relationship studies” (J Med Chem, 2014)
Activity calls are given as the source filed them. The rule behind the calls is not given here.

Experiments:
[1] = molecular target: T1, Fibroblast growth factor 2 (Homo sapiens, UniProt P09038); assay: Binding affinity to human recombinant FGF2 at 780 uM by STD-NMR analysis
[2] = molecular target: T2, C-X-C motif chemokine 2 (Homo sapiens, UniProt P19875); assay: Binding affinity to human recombinant CXCL2 by surface plasmon resonance assay
T2 sequence (P19875 whole entry): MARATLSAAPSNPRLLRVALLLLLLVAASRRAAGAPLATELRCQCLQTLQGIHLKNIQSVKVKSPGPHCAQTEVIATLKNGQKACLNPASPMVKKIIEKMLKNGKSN
Procedure, shortened: (§1)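 Biotinylated low-molecular-weight heparin was captured on a neutravidin surface. Protein at varying concentrations was mixed with a hexasaccharide dilution series and injected. Free protein was read from a quadratic slope-vs-concentration standard curve. KD = [P_free][H_total]/[P_bound], averaged over three hexasaccharide concentrations.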

[3] = molecular target: T1, Fibroblast growth factor 2; assay: Binding affinity to human recombinant FGF2 by surface plasmon resonance assay; procedure, shortened: as §1
[4] = molecular target: T3, Bone morphogenetic protein 4 (Homo sapiens, UniProt P12644); assay: Binding affinity to human recombinant BMP4 by surface plasmon resonance assay; procedure, shortened: as §1
T3 sequence (P12644 whole entry): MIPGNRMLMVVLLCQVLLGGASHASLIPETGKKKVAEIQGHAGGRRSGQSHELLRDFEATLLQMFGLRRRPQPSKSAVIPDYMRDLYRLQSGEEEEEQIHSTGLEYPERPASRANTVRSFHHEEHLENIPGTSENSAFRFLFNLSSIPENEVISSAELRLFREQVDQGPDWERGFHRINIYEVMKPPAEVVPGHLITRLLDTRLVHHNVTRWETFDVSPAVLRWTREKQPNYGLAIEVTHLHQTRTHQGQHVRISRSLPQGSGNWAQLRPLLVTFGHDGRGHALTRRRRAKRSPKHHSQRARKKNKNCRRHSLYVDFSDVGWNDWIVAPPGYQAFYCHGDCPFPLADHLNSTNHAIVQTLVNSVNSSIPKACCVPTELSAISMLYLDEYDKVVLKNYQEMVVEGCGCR

[5] = molecular target: Bone morphogenetic protein 6 (Homo sapiens, UniProt P22004); assay: Binding affinity to human recombinant BMP6 by surface plasmon resonance assay; procedure, shortened: as §1
[6] = molecular target: Sonic hedgehog protein (Homo sapiens, UniProt Q15465); assay: Binding affinity to human recombinant Shh by surface plasmon resonance assay; procedure, shortened: as §1
[7] = molecular target: T4, Bone morphogenetic protein 2 (Homo sapiens, UniProt P12643); assay: Binding affinity to human recombinant BMP2 by surface plasmon resonance assay; procedure, shortened: as §1
T4 sequence (P12643 whole entry): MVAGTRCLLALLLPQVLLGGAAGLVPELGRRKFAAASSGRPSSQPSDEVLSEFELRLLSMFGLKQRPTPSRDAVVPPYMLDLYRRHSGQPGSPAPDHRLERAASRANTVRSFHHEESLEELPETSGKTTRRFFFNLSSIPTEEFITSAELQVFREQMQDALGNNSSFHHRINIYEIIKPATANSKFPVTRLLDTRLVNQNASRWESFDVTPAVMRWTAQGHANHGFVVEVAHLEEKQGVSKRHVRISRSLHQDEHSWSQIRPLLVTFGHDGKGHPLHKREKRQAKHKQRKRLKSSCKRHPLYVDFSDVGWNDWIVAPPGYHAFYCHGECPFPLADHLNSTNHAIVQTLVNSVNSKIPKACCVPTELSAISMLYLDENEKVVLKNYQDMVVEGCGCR

[8] = molecular target: T5, Vascular endothelial growth factor A, long form (Homo sapiens, UniProt P15692); assay: Binding affinity to human recombinant VEGF165 by surface plasmon resonance assay; procedure, shortened: as §1
T5 sequence (P15692 whole entry): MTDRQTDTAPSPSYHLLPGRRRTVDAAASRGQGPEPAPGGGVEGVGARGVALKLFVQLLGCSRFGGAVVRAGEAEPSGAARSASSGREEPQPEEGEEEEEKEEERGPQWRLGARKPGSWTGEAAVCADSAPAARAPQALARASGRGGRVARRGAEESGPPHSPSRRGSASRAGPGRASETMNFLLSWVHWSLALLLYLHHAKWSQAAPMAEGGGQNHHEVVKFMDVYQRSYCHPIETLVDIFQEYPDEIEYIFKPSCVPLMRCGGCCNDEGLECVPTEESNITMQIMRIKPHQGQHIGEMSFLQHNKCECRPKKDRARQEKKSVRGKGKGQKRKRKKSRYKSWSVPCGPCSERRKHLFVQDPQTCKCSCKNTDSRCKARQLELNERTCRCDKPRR

Sequence of Bone morphogenetic protein 6 (P22004 375-513 limits assumed): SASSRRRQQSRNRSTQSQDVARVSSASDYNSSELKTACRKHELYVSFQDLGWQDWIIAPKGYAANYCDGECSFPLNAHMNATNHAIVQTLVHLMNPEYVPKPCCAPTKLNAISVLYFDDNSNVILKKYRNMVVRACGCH
T1 sequence (P09038 143-288 limits assumed): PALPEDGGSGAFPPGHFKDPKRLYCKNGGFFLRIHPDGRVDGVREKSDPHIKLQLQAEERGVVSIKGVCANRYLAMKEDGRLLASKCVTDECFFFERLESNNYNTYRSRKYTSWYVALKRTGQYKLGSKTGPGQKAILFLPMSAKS
Sequence of Sonic hedgehog protein (Q15465 24-197 limits assumed): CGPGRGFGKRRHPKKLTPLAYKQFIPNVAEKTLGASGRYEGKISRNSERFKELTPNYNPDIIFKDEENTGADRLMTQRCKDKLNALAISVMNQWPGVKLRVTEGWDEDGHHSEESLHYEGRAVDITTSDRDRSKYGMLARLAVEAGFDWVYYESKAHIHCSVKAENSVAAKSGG

Activity [1]	Kd [2]	Kd [3]	Kd [4]	Kd [5]	Kd [6]	Kd [7]	Kd [8]	SMILES
Active	250000 µM	25000 µM	250000 µM	250000 µM	27 µM	24 µM	66 µM	CCCCCO[C@H]1O[C@H](COS(=O)(=O)O)[C@@H](O[C@@H]2O[C@@H](C(=O)O)[C@@H](O[C@H]3O[C@H](COS(=O)(=O)O)[C@@H](O[C@@H]4O[C@@H](C(=O)O)[C@@H](O[C@H]5O[C@H](COS(=O)(=O)O)[C@@H](O[C@@H]6O[C@@H](C(=O)O)[C@@H](O)[C@H](O)[C@H]6OS(=O)(=O)O)[C@H](O)[C@H]5NC(C)=O)[C@H](O)[C@H]4OS(=O)(=O)O)[C@H](O)[C@H]3NC(C)=O)[C@H](O)[C@H]2OS(=O)(=O)O)[C@H](O)[C@H]1NC(C)=O
Active	250000 µM	25000 µM	250000 µM	9 µM	23 µM	34 µM	14 µM	CCCCCO[C@H]1O[C@H](COS(=O)(=O)O)[C@@H](O[C@@H]2O[C@@H](C(=O)O)[C@@H](O[C@H]3O[C@H](COS(=O)(=O)O)[C@@H](O[C@@H]4O[C@@H](C(=O)O)[C@@H](O[C@H]5O[C@H](COS(=O)(=O)O)[C@@H](O[C@@H]6O[C@@H](C(=O)O)[C@@H](O)[C@H](O)[C@H]6OS(=O)(=O)O)[C@H](O)[C@H]5NC(C)=O)[C@H](O)[C@H]4OS(=O)(=O)O)[C@H](O)[C@H]3NS(=O)(=O)O)[C@H](O)[C@H]2O)[C@H](O)[C@H]1NC(C)=O
Active	250000 µM	1 µM	250000 µM	250000 µM	122 µM	46 µM	86 µM	NCCCCCO[C@H]1O[C@H](CO)[C@@H](O[C@@H]2O[C@@H](C(=O)O)[C@@H](O[C@H]3O[C@H](CO)[C@@H](O[C@@H]4O[C@@H](C(=O)O)[C@@H](O[C@H]5O[C@H](CO)[C@@H](O[C@@H]6O[C@@H](C(=O)O)[C@@H](O)[C@H](O)[C@H]6OS(=O)(=O)O)[C@H](O)[C@H]5NS(=O)(=O)O)[C@H](O)[C@H]4OS(=O)(=O)O)[C@H](O)[C@H]3NS(=O)(=O)O)[C@H](O)[C@H]2OS(=O)(=O)O)[C@H](O)[C@H]1NS(=O)(=O)O
